The source of these data is ChEMBL document CHEMBL1125001, “Selective inhibition of urokinase by substituted phenylguanidines: quantitative structure-activity relationship analyses” (J Med Chem, 1990).

Experiment [1] concerns the target Plasma kallikrein (Homo sapiens) (UniProt P03952). The experiment is described as follows: Inhibition against human plasma Kallikrein at 2 mM. Type of experiment: cell-free. The gist of the method:
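Human plasma kallikrein in 50 mM Tris/HCl, 100 mM NaCl, pH 8.44, with H-D-Pro-Phe-Arg-p-nitroanilide (S-2302) as chromogenic substrate. Percent inhibition was taken at 2.0 mM inhibitor against 0.1 mM S-2302 (Km = 0.604 mM).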

Experiment [2] has as its target T1, Tissue-type plasminogen activator (Homo sapiens, UniProt P00750). The experiment can be described thus: Inhibition against Tissue plasminogen activator at 1 mM. The gist of the method:
(§1)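 Tissue-type plasminogen activator assayed by chromogenic amidolysis of H-D-Ile-Pro-Arg-p-nitroanilide (S-2288) in 0.2 M Tris/AcOH, pH 8.00. Percent inhibition was measured at 1.0 mM inhibitor against 0.3 mM S-2288 (Km = 0.673 mM). Separate Ki work used 0.1–0.9 mM S-2288.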
Target sequence in this assay (P00750 36-562 limits assumed): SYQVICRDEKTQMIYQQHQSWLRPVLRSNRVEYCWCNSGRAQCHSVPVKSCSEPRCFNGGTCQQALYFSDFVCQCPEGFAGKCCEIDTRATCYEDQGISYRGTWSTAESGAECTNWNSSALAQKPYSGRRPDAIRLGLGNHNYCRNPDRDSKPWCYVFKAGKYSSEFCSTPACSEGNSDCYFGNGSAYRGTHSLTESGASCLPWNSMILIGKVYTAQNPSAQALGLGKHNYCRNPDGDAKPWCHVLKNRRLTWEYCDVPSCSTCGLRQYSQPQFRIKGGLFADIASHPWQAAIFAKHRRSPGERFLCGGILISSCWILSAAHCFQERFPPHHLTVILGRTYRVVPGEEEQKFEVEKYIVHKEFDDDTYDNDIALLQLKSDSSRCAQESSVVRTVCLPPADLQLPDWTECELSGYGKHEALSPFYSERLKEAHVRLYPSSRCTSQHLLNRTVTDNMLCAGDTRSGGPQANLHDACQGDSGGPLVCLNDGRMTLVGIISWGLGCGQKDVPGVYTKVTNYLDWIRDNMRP

Experiment [3] has as its target T2, Urokinase-type plasminogen activator (Homo sapiens, UniProt P00749). The experiment can be described thus: log1/Ki value was calculated against Urokinase-type plasminogen activator. As to conditions: read-out: Log 1/Ki (converted).
In experiment [4] the target is T3, Serine protease 1 (Bos taurus, UniProt P00760).
T3 sequence (P00760 whole entry): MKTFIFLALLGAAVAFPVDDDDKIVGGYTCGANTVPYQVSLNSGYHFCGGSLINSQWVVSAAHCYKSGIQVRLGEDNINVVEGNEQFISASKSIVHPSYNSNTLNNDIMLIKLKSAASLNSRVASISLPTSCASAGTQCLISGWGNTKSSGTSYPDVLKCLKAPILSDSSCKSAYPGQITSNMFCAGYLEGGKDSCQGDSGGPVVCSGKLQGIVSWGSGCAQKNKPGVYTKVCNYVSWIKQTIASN
The experiment can be described thus: Inhibition against Trypsin.

The target of experiment [5] is T3, Serine protease 1. The experiment is described as follows: log1/Ki value was calculated against Trypsin. As to conditions: read-out: Log 1/Ki (converted).
Experiment [6] concerns the target Prothrombin (Homo sapiens) (UniProt P00734). The experiment can be described thus: Inhibition against human plasma thrombin at 1.0 mM. Type of experiment: cell-free. The method in brief: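 Highly purified human plasma thrombin in 0.2 M Tris/AcOH, pH 8.00, with H-D-Ile-Pro-Arg-p-nitroanilide (S-2288) as chromogenic substrate. Inhibition was measured at 1.0 mM inhibitor against 7.0 µM S-2288 (Km = 7.10 µM).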

Experiment [7] has as its target T2, Urokinase-type plasminogen activator. The experiment is described as follows: Inhibition against Urokinase-type plasminogen activator.
Experiment [8] concerns the target Plasminogen (Homo sapiens, UniProt P00747). The experiment can be described thus: Inhibition against human plasmin was determined at 0.5 mM. The method in brief: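 Human plasmin chromogenic amidolysis assay with substrate S-2251. Inhibition was measured at 0.5 mM inhibitor against 0.3 mM S-2251 (Km = 0.664 mM).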
For experiment [9], the target named is T1, Tissue-type plasminogen activator. The experiment is described as follows: The compound was tested for its inhibition against Tissue plasminogen activator at 1 mM when assayed against 0.3 mM S-2288 (Km = 0.673 mM). The method in brief: as §1
Target sequence in this assay (P00750 whole entry): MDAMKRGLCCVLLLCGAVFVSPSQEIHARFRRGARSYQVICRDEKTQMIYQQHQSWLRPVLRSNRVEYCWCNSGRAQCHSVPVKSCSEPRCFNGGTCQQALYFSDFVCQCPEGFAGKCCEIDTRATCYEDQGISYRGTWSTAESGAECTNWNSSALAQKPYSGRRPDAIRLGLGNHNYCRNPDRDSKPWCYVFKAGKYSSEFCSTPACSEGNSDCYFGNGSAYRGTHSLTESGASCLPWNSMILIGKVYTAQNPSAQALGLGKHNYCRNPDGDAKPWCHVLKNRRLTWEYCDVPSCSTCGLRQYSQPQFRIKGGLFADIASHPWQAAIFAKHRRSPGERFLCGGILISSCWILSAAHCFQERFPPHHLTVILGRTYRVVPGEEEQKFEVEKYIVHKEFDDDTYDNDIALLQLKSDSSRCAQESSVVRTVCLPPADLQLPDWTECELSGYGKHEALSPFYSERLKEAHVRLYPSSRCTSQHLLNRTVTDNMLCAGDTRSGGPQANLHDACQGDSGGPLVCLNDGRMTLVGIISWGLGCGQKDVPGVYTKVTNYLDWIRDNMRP

Chain of Plasma kallikrein (Homo sapiens) (P03952 20-390 limits assumed): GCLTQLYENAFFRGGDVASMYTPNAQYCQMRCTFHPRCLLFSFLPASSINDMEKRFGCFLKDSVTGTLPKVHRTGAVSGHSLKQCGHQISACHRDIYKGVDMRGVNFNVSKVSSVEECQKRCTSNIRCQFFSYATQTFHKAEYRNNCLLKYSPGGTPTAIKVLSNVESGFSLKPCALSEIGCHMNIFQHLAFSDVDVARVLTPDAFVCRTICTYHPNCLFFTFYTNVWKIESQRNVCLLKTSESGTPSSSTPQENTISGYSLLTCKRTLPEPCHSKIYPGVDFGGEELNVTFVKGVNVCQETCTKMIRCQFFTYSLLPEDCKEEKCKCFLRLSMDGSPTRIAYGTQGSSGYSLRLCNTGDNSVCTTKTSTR
Chain of Plasma kallikrein (Homo sapiens) (P03952 391-638 limits assumed): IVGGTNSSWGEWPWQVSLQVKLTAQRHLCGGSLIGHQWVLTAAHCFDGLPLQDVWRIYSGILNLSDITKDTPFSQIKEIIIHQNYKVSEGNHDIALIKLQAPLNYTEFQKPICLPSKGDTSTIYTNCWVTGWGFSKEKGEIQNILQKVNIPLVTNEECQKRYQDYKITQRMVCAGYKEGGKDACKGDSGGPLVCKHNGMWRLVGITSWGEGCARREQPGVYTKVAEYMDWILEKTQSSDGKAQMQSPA
Chain of Plasminogen (P00747 97-580 limits assumed): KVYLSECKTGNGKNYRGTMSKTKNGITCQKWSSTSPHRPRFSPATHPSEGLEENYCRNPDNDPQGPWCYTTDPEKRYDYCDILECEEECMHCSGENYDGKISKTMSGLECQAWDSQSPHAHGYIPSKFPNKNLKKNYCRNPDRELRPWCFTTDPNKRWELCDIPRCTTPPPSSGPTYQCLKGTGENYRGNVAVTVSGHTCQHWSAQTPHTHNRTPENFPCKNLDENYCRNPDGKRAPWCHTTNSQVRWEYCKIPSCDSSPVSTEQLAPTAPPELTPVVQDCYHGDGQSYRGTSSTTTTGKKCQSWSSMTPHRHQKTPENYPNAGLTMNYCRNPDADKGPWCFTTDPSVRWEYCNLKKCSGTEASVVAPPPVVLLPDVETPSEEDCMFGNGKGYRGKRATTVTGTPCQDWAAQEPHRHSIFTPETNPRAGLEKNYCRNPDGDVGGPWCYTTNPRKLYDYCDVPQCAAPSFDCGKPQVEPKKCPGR
Chain of Plasminogen (P00747 581-810 limits assumed): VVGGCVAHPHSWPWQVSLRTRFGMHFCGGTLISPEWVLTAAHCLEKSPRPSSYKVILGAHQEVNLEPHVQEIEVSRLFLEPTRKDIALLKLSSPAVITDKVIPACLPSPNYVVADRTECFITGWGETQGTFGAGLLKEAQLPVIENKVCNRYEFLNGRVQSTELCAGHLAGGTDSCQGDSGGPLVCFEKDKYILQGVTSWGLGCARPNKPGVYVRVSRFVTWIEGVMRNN

The term inhibition denotes the share of the control response that was lost under treatment. A low value points to a response near the control. On to `N=C(N)Nc1ccc(C(F)(F)F)cc1`, for which the figures for the inhibition in [1], in experiment [2] and in experiment [6] were < 30%, < 45% and < 10%, respectively. For the same compound, the Ki was 6.49 µM in [3], 63.1 µM in experiment [4], 63.1 µM in [5] and 6.49 µM in experiment [7].
For the compound `N=C(N)Nc1cccc(Cl)c1`, the inhibition in experiment [1] is < 30%; in experiment [2] it was < 45%; in [6], < 10%.
For the compound `N=C(N)Nc1ccc([N+](=O)[O-])cc1`, the results for the inhibition in experiment [1] and in experiment [6] were < 30% and < 10%, respectively. Besides, the Ki in [3] is 20.6 µM; in experiment [4] it was 352 µM; in [5], 352 µM; in experiment [7], 20.6 µM.
As for `N=C(N)Nc1ccc(/C=C/C(=O)O)cc1`, the inhibition in experiment [2] is < 45%. Also, the Ki in experiment [3] is 1320 µM; in experiment [4] it was 4920 µM; in experiment [5], 4920 µM; in experiment [7], 1330 µM.
Consider `NC(N)=Nc1cccc(C(F)(F)F)c1`, for which the Ki in experiment [3] is 419 µM; in experiment [4], 10700 µM; in [5], 10700 µM; in [7], 419 µM.
As for `COc1ccccc1NC(=N)N`, the inhibition was < 30% in experiment [1], < 45% in [2] and < 10% in [6]. Further, the Ki in [3] is 136 µM; in [4], 881 µM; in experiment [5] it was 881 µM; in [7], 136 µM.
`N=C(N)Nc1ccccc1N`: the inhibition in [1] was < 30%; in [2], < 45%; in [6], < 10%. The Ki in [3] was 388 µM; in experiment [4] it was 1180 µM; in experiment [5], 1180 µM; in experiment [7], 388 µM.
For the compound `N=C(N)Nc1ccc(Cl)cc1`, the values for the inhibition in experiment [1], in experiment [2] and in [6] were < 30%, < 45% and < 10%, respectively. For the same compound, the Ki in [3] is 6.07 µM; in experiment [4], 120 µM; in experiment [5], 120 µM; in experiment [7] it was 6.07 µM.
For the compound `CCc1ccc(NC(=N)N)cc1`, the inhibition in [1] was < 30%; in experiment [2], < 45%; in [6], < 10%. The Ki in [3] was 90.8 µM; in [4], 5770 µM; in experiment [5] it was 5770 µM; in [7], 90.7 µM.
`Cc1ccccc1NC(=N)N`: the inhibition in [1] was < 30%; in [2] it was < 45%; in experiment [6], < 10%. In addition, the Ki in experiment [3] is 259 µM; in experiment [4], 3550 µM; in [5], 3550 µM; in experiment [7], 259 µM.
Take `N=C(N)Nc1ccc(Br)cc1`: the inhibition was < 30% in experiment [1], < 45% in [2] and < 10% in experiment [6]. For the same compound, the Ki in [3] was 30.7 µM; in experiment [4], 2780 µM; in [5] it was 2780 µM; in [7] it was 30.7 µM.
Regarding `N=C(N)Nc1ccc(C(=O)O)cc1` [4-GUANIDINO-BENZOIC ACID], the values for the inhibition in experiment [1], in experiment [2] and in experiment [6] were < 30%, < 45% and < 10%, respectively. In addition, the Ki in [3] was 745 µM; in experiment [4] it was 10000 µM; in [5], 10000 µM; in experiment [7], 745 µM.
As for `N=C(N)Nc1ccccc1[N+](=O)[O-]`, the inhibition was < 30% in experiment [1], < 45% in experiment [2] and < 10% in experiment [6].
In the case of `NC(N)=Nc1ccccc1[N+](=O)[O-]`, the Ki is 54.3 µM in [3], 133 µM in experiment [4], 133 µM in [5] and 54.3 µM in [7].
In the case of `NC(N)=Nc1cccc(Cl)c1`, the Ki is 61.7 µM in [3], 1100 µM in [4], 1100 µM in experiment [5] and 61.8 µM in experiment [7].
For `N=C(N)Nc1ccccc1` [PHENYLGUANIDINE], the inhibition is < 30% in [1] and < 10% in [6]. The Ki in [8] is 2610 µM; in experiment [9], 733 µM; in experiment [3] it was 20.6 µM; in experiment [4], 163 µM; in experiment [5] it was 163 µM; in experiment [7], 20.6 µM.
As for `NC(N)=Nc1ccccc1Cl`, the Ki was 103 µM in [3], 898 µM in experiment [4], 897 µM in experiment [5] and 103 µM in [7].
In the case of `Cc1ccc(NC(=N)N)cc1`, the inhibition in experiment [1] is < 30%; in experiment [2], < 45%; in [6], < 10%. The Ki was 15.6 µM in experiment [3], 318 µM in experiment [4], 318 µM in experiment [5] and 15.6 µM in experiment [7].
`COC(=O)c1ccc(NC(=N)N)cc1`: the values for the inhibition in experiment [1], in experiment [2] and in experiment [6] were < 30%, < 45% and < 10%, respectively. Also, the Ki in experiment [3] is 1450 µM; in experiment [4], 652 µM; in [5], 652 µM; in experiment [7], 1450 µM.
For `N=C(N)Nc1ccccc1Cl`, the values for the inhibition in experiment [1], in experiment [2] and in [6] were < 30%, < 45% and < 10%, respectively.
As to `COc1ccc(NC(=N)N)cc1`, the inhibition in experiment [1] is < 30%; in [2], < 45%; in experiment [6], < 10%. The Ki in experiment [3] was 676 µM; in experiment [4], 5890 µM; in experiment [5] it was 5890 µM; in experiment [7] it was 676 µM.
On to `N=C(N)Nc1ccc(F)cc1`, for which the values for the inhibition in [1], in [2] and in experiment [6] were < 30%, < 45% and < 10%, respectively. For the same compound, the Ki in experiment [3] is 72.4 µM; in experiment [4], 808 µM; in experiment [5] it was 807 µM; in [7] it was 72.4 µM.
As to `N=C(N)Nc1cccc(C(F)(F)F)c1`, the inhibition in [1] was < 30%; in [2], < 45%; in [6] it was < 10%.
